In ChEMBL document CHEMBL4325852, “Design, synthesis, and discovery of ocotillol-type amide derivatives as orally available modulators of P-glycoprotein-mediated multidrug resistance” (Eur J Med Chem, 2019) one finds Survival and viability data, which are given here for 28 compounds.

Common to all, as to type: cell-based
For data set [1], the target named is T1, ATP-dependent translocase ABCB1 (Homo sapiens, UniProt P08183). Description: Reversal of P-gp-mediated multidrug resistance in human KBV cells assessed as potentiation of paclitaxel-induced cytotoxicity by measuring cell survival at 10 uM after 72 hrs by MTT assay (reference value: 104 +/- 8%).
T1 sequence (P08183 whole entry): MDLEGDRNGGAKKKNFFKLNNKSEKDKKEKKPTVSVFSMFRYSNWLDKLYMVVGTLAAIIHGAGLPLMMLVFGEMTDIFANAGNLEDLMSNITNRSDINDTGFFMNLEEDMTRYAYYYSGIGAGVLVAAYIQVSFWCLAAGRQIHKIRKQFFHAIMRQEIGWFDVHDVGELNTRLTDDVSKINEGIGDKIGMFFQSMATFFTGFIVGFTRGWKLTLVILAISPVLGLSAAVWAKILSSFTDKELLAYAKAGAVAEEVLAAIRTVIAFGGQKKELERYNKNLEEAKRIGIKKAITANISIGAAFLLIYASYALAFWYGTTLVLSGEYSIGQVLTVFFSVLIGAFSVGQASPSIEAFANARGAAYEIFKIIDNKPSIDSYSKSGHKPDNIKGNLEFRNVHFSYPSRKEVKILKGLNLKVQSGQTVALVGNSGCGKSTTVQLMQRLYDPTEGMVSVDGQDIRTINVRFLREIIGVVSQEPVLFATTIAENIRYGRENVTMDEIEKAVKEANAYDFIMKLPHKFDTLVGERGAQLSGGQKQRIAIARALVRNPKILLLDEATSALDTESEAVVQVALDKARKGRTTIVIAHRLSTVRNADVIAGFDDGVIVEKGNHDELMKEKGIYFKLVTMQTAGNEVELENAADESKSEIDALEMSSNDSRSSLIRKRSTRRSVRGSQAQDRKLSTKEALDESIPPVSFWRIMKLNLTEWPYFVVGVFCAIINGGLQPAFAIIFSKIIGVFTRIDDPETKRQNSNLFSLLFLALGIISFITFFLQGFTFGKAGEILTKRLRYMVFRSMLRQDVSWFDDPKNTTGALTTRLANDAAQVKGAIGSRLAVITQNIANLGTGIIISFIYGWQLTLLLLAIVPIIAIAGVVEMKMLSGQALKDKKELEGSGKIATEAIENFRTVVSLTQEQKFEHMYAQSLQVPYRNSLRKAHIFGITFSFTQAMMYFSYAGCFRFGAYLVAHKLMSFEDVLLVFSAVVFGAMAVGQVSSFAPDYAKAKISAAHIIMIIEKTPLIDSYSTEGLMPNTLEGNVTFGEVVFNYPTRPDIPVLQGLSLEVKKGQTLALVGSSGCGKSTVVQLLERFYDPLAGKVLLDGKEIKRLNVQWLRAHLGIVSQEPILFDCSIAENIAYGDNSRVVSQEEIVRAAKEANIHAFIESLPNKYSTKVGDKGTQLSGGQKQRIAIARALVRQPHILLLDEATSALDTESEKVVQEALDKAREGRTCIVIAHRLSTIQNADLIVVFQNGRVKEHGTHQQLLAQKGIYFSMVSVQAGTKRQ
Data set [2] is described as follows: Cytotoxicity against human KBV cells assessed as cell survival at 10 uM after 72 hrs by MTT assay relative to control. Conditions: read-out: Survival. The procedure, abridged: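 KBV (Pgp-overexpressing MDR line) grown in DMEM/10% FCS, kept in 10 nM paclitaxel; seeded, compound (DMSO stock) added next day, 72 h; MTT 2 h, formazan in DMSO, A570 gives survival vs DMSO solvent control; n = 1-3 independent experiments, mean ± SD.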
Background: Tetrazolium dyes change colour on reduction, which living cells bring about.

In data set [3] the target is T1, ATP-dependent translocase ABCB1. As to the kind of experiment: Reversal of P-gp-mediated multidrug resistance in human KBV cells assessed as potentiation of paclitaxel-induced cytotoxicity by measuring cell survival at 5 uM after 72 hrs by MTT assay (reference value: 104 +/- 8%).

With `CCCCCC(=O)N[C@H]1CC[C@]2(C)[C@H]3C[C@@H](O)[C@@H]4[C@@H]([C@]5(C)CC[C@@H](C(C)(C)O)O5)CC[C@@]4(C)[C@]3(C)CC[C@H]2C1(C)C`, the Survival is reported as 44% in data set [1] and 78% in data set [3]. Moreover, the viability at 72 h, 10 µM in data set [2] is 98%.
In the same order, the values of `CC(C)(O)[C@H]1CC[C@@](C)([C@H]2CC[C@]3(C)[C@@H]2[C@H](O)C[C@@H]2[C@@]4(C)CC[C@H](NC(=O)c5ccccc5C(=O)O)C(C)(C)[C@@H]4CC[C@]23C)O1` are 85%, 96% and 105%.
Regarding `CC(C)(O)[C@@H]1CC[C@@](C)([C@H]2CC[C@]3(C)[C@@H]2[C@H](O)C[C@@H]2[C@@]4(C)CC[C@H](NC(=O)CCCN)C(C)(C)[C@@H]4CC[C@]23C)O1`, the Survival was found to be 102% in data set [1] and 111% in data set [3]. In addition, the viability at 72 h, 10 µM in data set [2] came to 105%.
As to `CC(C)(C)OC(=O)NCCCCCCCC(=O)N[C@H]1CC[C@]2(C)[C@H]3C[C@@H](O)[C@@H]4[C@@H]([C@]5(C)CC[C@H](C(C)(C)O)O5)CC[C@@]4(C)[C@]3(C)CC[C@H]2C1(C)C`, the values for the Survival in data set [1] and in data set [3] were 39% and 54%, respectively. Besides, the viability at 72 h, 10 µM in data set [2] is 106%.
On to `CC(C)(O)[C@H]1CC[C@@](C)([C@H]2CC[C@]3(C)[C@@H]2[C@H](O)C[C@@H]2[C@@]4(C)CC[C@H](NC(=O)CCCN)C(C)(C)[C@@H]4CC[C@]23C)O1`, for which the Survival in data set [1] is given as 85%; in data set [3] it was 100%. Besides, the viability at 72 h, 10 µM in data set [2] was found to be 77%.
As for `CCCC(=O)N[C@H]1CC[C@]2(C)[C@H]3C[C@@H](O)[C@@H]4[C@@H]([C@]5(C)CC[C@H](C(C)(C)O)O5)CC[C@@]4(C)[C@]3(C)CC[C@H]2C1(C)C`, the Survival in data set [1] was 55%; in data set [3], 89%. Besides, the viability at 72 h, 10 µM in data set [2] was determined as 103%.
For `CC(C)(O)[C@@H]1CC[C@@](C)([C@H]2CC[C@]3(C)[C@@H]2[C@H](O)C[C@@H]2[C@@]4(C)CC[C@H](NC(=O)c5ccccc5O)C(C)(C)[C@@H]4CC[C@]23C)O1`, the results for the Survival in data set [1] and in data set [3] were 36% and 61%, respectively. Also, in data set [2], the viability at 72 h, 10 µM came out at 96%.
With `CC(C)(O)[C@H]1CC[C@@](C)([C@H]2CC[C@]3(C)[C@@H]2[C@H](O)C[C@@H]2[C@@]4(C)CC[C@H](O)C(C)(C)[C@@H]4CC[C@]23C)O1`, the Survival in data set [1] came out at 95%. The viability at 72 h, 10 µM in data set [2] was determined as 94%.
Take `CC(C)(O)[C@@H]1CC[C@@](C)([C@H]2CC[C@]3(C)[C@@H]2[C@H](O)C[C@@H]2[C@@]4(C)CC[C@H](NC(=O)CCCCCN)C(C)(C)[C@@H]4CC[C@]23C)O1`: the Survival came to 101% in data set [1] and 105% in data set [3]. Besides, the viability at 72 h, 10 µM in data set [2] was 79%.
Consider `CC(C)(O)[C@@H]1CC[C@@](C)([C@H]2CC[C@]3(C)[C@@H]2[C@H](O)C[C@@H]2[C@@]4(C)CC[C@H](N)C(C)(C)[C@@H]4CC[C@]23C)O1`, for which the Survival in data set [1] turned out to be 88%; in data set [3] it was 102%. Further, the viability at 72 h, 10 µM in data set [2] turned out to be 91%.
Turning to `CC(C)(O)[C@@H]1CC[C@@](C)([C@H]2CC[C@]3(C)[C@@H]2[C@H](O)C[C@@H]2[C@@]4(C)CC[C@H](NC(=O)CCCCCCCN)C(C)(C)[C@@H]4CC[C@]23C)O1`, the Survival in data set [1] is 76%; in data set [3] it was 118%. Moreover, the viability at 72 h, 10 µM in data set [2] turned out to be 118%.
As for `CC(C)(O)[C@H]1CC[C@@](C)([C@H]2CC[C@]3(C)[C@@H]2[C@H](O)C[C@@H]2[C@@]4(C)CC[C@H](NC(=O)c5ccccc5O)C(C)(C)[C@@H]4CC[C@]23C)O1`, the Survival in data set [1] is listed as 40%; in data set [3], 51%. Besides, the viability at 72 h, 10 µM in data set [2] worked out at 100%.
Regarding `CC(C)(C)OC(=O)NCCCCCC(=O)N[C@H]1CC[C@]2(C)[C@H]3C[C@@H](O)[C@@H]4[C@@H]([C@]5(C)CC[C@@H](C(C)(C)O)O5)CC[C@@]4(C)[C@]3(C)CC[C@H]2C1(C)C`, the values for the Survival in data set [1] and in data set [3] were 40% and 65%, respectively. In data set [2], the viability at 72 h, 10 µM was found to be 79%.
With `CC(C)(C)OC(=O)NCC(=O)N[C@H]1CC[C@]2(C)[C@H]3C[C@@H](O)[C@@H]4[C@@H]([C@]5(C)CC[C@H](C(C)(C)O)O5)CC[C@@]4(C)[C@]3(C)CC[C@H]2C1(C)C`, the Survival in data set [1] is 42%; in data set [3], 48%. Moreover, in data set [2], the viability at 72 h, 10 µM worked out at 95%.
In the same order, the values of `CC(C)(O)[C@H]1CC[C@@](C)([C@H]2CC[C@]3(C)[C@@H]2[C@H](O)C[C@@H]2[C@@]4(C)CC[C@H](NC(=O)CCCCCN)C(C)(C)[C@@H]4CC[C@]23C)O1` are 91%, 91% and 86%.
As to `CC(C)(O)[C@H]1CC[C@@](C)([C@H]2CC[C@]3(C)[C@@H]2[C@H](O)C[C@@H]2[C@@]4(C)CC[C@H](NC(=O)CN)C(C)(C)[C@@H]4CC[C@]23C)O1`, the Survival in data set [1] is given as 49%; in data set [3], 99%. Further, the viability at 72 h, 10 µM in data set [2] worked out at 103%.
In the same order, the values of `CC(C)(C)OC(=O)NCC(=O)N[C@H]1CC[C@]2(C)[C@H]3C[C@@H](O)[C@@H]4[C@@H]([C@]5(C)CC[C@@H](C(C)(C)O)O5)CC[C@@]4(C)[C@]3(C)CC[C@H]2C1(C)C` are 42%, 61% and 96%.
With `CC(C)(O)[C@H]1CC[C@@](C)([C@H]2CC[C@]3(C)[C@@H]2[C@H](O)C[C@@H]2[C@@]4(C)CC[C@H](NC(=O)c5cccnc5)C(C)(C)[C@@H]4CC[C@]23C)O1`, the Survival is 49% in data set [1] and 55% in data set [3]. Further, in data set [2], the viability at 72 h, 10 µM amounted to 87%.
For `CC(C)(O)[C@@H]1CC[C@@](C)([C@H]2CC[C@]3(C)[C@@H]2[C@H](O)C[C@@H]2[C@@]4(C)CC[C@H](O)C(C)(C)[C@@H]4CC[C@]23C)O1`, the Survival in data set [1] is recorded as 104%. Moreover, the viability at 72 h, 10 µM in data set [2] was found to be 111%.
As for `CC(C)(O)[C@@H]1CC[C@@](C)([C@H]2CC[C@]3(C)[C@@H]2[C@H](O)C[C@@H]2[C@@]4(C)CC[C@H](NC(=O)CN)C(C)(C)[C@@H]4CC[C@]23C)O1`, the Survival was found to be 115% in data set [1] and 98% in data set [3]. For the same compound, in data set [2], the viability at 72 h, 10 µM was determined as 90%.
In the case of `CC(C)(C)OC(=O)NCCCCCCCC(=O)N[C@H]1CC[C@]2(C)[C@H]3C[C@@H](O)[C@@H]4[C@@H]([C@]5(C)CC[C@@H](C(C)(C)O)O5)CC[C@@]4(C)[C@]3(C)CC[C@H]2C1(C)C`, the results for the Survival in data set [1] and in data set [3] were 41% and 54%, respectively. For the same compound, the viability at 72 h, 10 µM in data set [2] turned out to be 111%.
`CC(C)(C)OC(=O)Nc1ccc(C(=O)N[C@H]2CC[C@]3(C)[C@H]4C[C@@H](O)[C@@H]5[C@@H]([C@]6(C)CC[C@H](C(C)(C)O)O6)CC[C@@]5(C)[C@]4(C)CC[C@H]3C2(C)C)cc1`: the Survival in data set [1] is listed as 46%; in data set [3], 54%. Further, in data set [2], the viability at 72 h, 10 µM turned out to be 77%.
In the same order, the values of `CC(C)(C)OC(=O)NCCCC(=O)N[C@H]1CC[C@]2(C)[C@H]3C[C@@H](O)[C@@H]4[C@@H]([C@]5(C)CC[C@@H](C(C)(C)O)O5)CC[C@@]4(C)[C@]3(C)CC[C@H]2C1(C)C` are 44%, 90% and 94%.
Turning to `CCCCCCCC(=O)N[C@H]1CC[C@]2(C)[C@H]3C[C@@H](O)[C@@H]4[C@@H]([C@]5(C)CC[C@H](C(C)(C)O)O5)CC[C@@]4(C)[C@]3(C)CC[C@H]2C1(C)C`, the Survival worked out at 39% in data set [1] and 56% in data set [3]. Also, the viability at 72 h, 10 µM in data set [2] amounted to 70%.
As to `CC(C)(O)[C@H]1CC[C@@](C)([C@H]2CC[C@]3(C)[C@@H]2[C@H](O)C[C@@H]2[C@@]4(C)CC[C@H](NC(=O)c5ccc(N)cc5)C(C)(C)[C@@H]4CC[C@]23C)O1`, the results for the Survival in data set [1] and in data set [3] were 47% and 77%, respectively. Further, the viability at 72 h, 10 µM in data set [2] amounted to 75%.
With `CC(C)(O)[C@H]1CC[C@@](C)([C@H]2CC[C@]3(C)[C@@H]2[C@H](O)C[C@@H]2[C@@]4(C)CC[C@H](NC(=O)c5ccccc5)C(C)(C)[C@@H]4CC[C@]23C)O1`, the Survival in data set [1] is on record as 39%; in data set [3] it was 59%. For the same compound, the viability at 72 h, 10 µM in data set [2] came out at 101%.
Take `CC(C)(O)[C@H]1CC[C@@](C)([C@H]2CC[C@]3(C)[C@@H]2[C@H](O)C[C@@H]2[C@@]4(C)CC[C@H](NC(=O)CCCCCCCN)C(C)(C)[C@@H]4CC[C@]23C)O1`: the values for the Survival in data set [1] and in data set [3] were 38% and 84%, respectively. Moreover, the viability at 72 h, 10 µM in data set [2] was found to be 80%.
On to `CC(C)(O)[C@@H]1CC[C@@](C)([C@H]2CC[C@]3(C)[C@@H]2[C@H](O)C[C@@H]2[C@@]4(C)CC[C@H](NC(=O)c5cccnc5)C(C)(C)[C@@H]4CC[C@]23C)O1`, for which the Survival came out at 61% in data set [1] and 115% in data set [3]. Also, the viability at 72 h, 10 µM in data set [2] came to 91%.
